The source of these data is publication PMC6448596 (Cell reports, 2019).

By GI50 is commonly meant the concentration at which growth is held to half of that of the control. Broadly, the IC50 is the midpoint of a concentration-inhibition curve. A low value points to inhibition by little substance.

The test system of assay [1] is NPM1 localisation in MV4:11 cells. The assay is described as follows: Nucleophosmin. It counts as cell-based, human. The note with it: MV4:11, 4 μM, 3 days. The gist of the method:
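Cells were cytospun onto slides (100,000 cells, 800 rpm, 3 min) and immunostained for NPM. The per-cell nucleolar-to-nucleoplasmic NPM ratio was quantified from two biological replicates (SD). One-way ANOVA with Dunnett's test versus DMSO.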

A further assay concerns HL60 cells. The assay is described as follows: Proliferation assay. It counts as cell-based. The settings on record: Homo sapiens, HL-60, 72 h. A digest of the protocol: (§1)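 CellTiter-Glo, 5,000 cells/well. Cells received 0.1% DMSO or at least five two-fold dilutions of test compound (top 50 μM, final DMSO 0.1%), in triplicate wells and ≥2 biological replicates, for 72 h at 37°C. Reagent was added after equilibration to RT, with 30 min dark incubation before luminescence. Signals were normalized to DMSO wells and GI50 obtained by curve fitting. Curve error bars are SEM.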

Assay [2] has as its system p53 and p21 protein levels in MV4:11 cells. The assay is described as follows: p53/p21 induction western blot. Format: cell-based, human. The settings on record: MV4:11, 2 μM, 24 h. The gist of the method:
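Treatment lasted 24 h with test compound or its negative control, at 2 μM in MV4:11 and 3 μM in Molm13. Comparators were 2 μM Nutlin-3 or 0.1% DMSO. Four million cells were PBS-washed and lysed 10 min on ice in Kischkel buffer. p53 and p21 were detected by western blot, with histone H3 as loading control.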
Background: Immunoblotting shows a protein as a band on a membrane.

For the next assay, the system named is MA93 Ras cells. The assay is described as follows: Proliferation assay. It counts as cell-based. The settings on record: Homo sapiens, MA9.3RAS, 72 h. A digest of the protocol:
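CellTiter-Glo at 2,000 cells/well. MA93 Ras and MA93 FLT3/ITD were maintained in IMDM/20% FBS. Parental MA93 received IMDM/20% FBS plus 10 ng/mL human SCF, TPO, FLT3L, IL3 and IL6. Dosing used ≥5 two-fold dilutions from 50 μM top, 0.1% DMSO final, in triplicate wells with ≥2 biological replicates. Plates ran 72 h at 37°C, followed by 30 min reagent incubation at RT in the dark. GI50 came from DMSO-normalized luminescence.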

The subject of assay [3] is MV4:11 cells. The assay is described as follows: Growth and viability time course. Format: cell-based, human.
A further assay deals with NOMO-1 cells. The assay is described as follows: Proliferation assay. It counts as cell-based. The note with it: Homo sapiens, NOMO-1, 72 h. The gist of the method: as §1
For assay [4], the system named is gene expression in MV4:11 cells. The assay is described as follows: RNA-Seq. Format: cell-based, human. The settings on record: overlap of RNA-seq and WDR5 ChIP-seq, MV4:11.
Assay [5] deals with T1, WDR5 (Homo sapiens, UniProt P61964). The assay is described as follows: ChIP-Seq of WDR5. It counts as cell-based. The settings on record: MV4:11, 2 μM, 4 h. A digest of the protocol: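 MV4:11 cells at 10^6/ml were treated 4 h with 2 μM test compound, negative control or 0.1% DMSO. Cells were concentrated to 4 × 10^6/ml in PBS, fixed in 1% formaldehyde for 10 min at RT and quenched with 125 mM glycine. They were lysed in 1% SDS FA buffer. Sheared chromatin was diluted to 0.1% SDS and immunoprecipitated overnight at 4°C with anti-WDR5 (D9E1I or 429A) or IgG on BSA-blocked protein-A agarose. Peaks were compared by normalized average read counts.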

Assay [6] relates to MV4:11 cells. The assay is described as follows: Induction of apoptosis. Format: cell-based, human. The settings on record: 2 μM, up to 6 days. A digest of the protocol: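 MV4:11 cells were exposed 0–6 days to 2 μM test compound, negative control or 0.1% DMSO, with medium and compound refreshed on day 3. Camptothecin (2 μM, 4 h) served as positive control. 5 × 10^5 cells were stained with Alexa Fluor488–annexin V for 15 min, then propidium iodide for 10 min. Flow cytometry recorded ≥10,000 events, with doublet exclusion and quadrants set on unstained cells. Annexin V+/PI− % is from three biological replicates, SEM.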

A further assay concerns the target MLL1 complex (Homo sapiens, UniProt P61964). The assay is described as follows: MLL1 HMT assay. Format: biochemical.
In the next assay the test system is HEL cells. The assay is described as follows: Proliferation assay. The settings on record: Homo sapiens, 72 h. It counts as cell-based. A digest of the protocol:
as §1

Assay [7] addresses T1, WDR5. The assay is described as follows: Western blot of endogenous WDR5 levels. It counts as cell-based. The settings on record: MV4:11, 4 µM, 24 hours.
Another assay relates to RN2 cells. The assay is described as follows: Proliferation assay. Format: cell-based, murine. The settings on record: Mus musculus, 72 h. The gist of the method: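 Murine RN2 cells were seeded at 2,500/well and exposed to ≥5 two-fold dilutions (top 50 μM, 0.1% DMSO final) in triplicate wells, with ≥2 biological replicates, for 72 h. MTS reagent was added for 1.25 h at 37°C and absorbance read at 490 nm. Values were normalized to DMSO wells and GI50 fitted. Error bars are SEM.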

Another assay relates to Molm13 cells. The assay is described as follows: Proliferation assay. The settings on record: Homo sapiens, MOLM-13, 72 h. Format: cell-based. The gist of the method: as §1
Another assay relates to MONO-Mac-6 cells. The assay is described as follows: Proliferation assay. Format: cell-based. The settings on record: Homo sapiens, MONO-MAC-6, 72 h. A digest of the protocol:
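MONO-MAC-6 cells were maintained in RPMI with 10% FBS, non-essential amino acids and OPI supplement. CellTiter-Glo used 5,000 cells/well and ≥5 two-fold dilutions from 50 μM (0.1% DMSO final), in triplicate wells with ≥2 biological replicates, over 72 h at 37°C.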

Assay [8] has as its system MV4:11 cells expressing shRNAs against p53. The assay is described as follows: Proliferation assay in MV4:11 cells expressing p53 or scrambled shRNAs. Format: cell-based. The settings on record: Homo sapiens, MV4-11, 72 h, MV4:11 expressing p53 shRNA_941, 3-day treatment. A digest of the protocol:
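Proliferation was measured in MV4:11 cells carrying scrambled, p53 sh_427 or p53 sh_941 shRNA. Cells received 3-day test compound treatment in a dose–response series, with GI50 derived from the curves.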

Assay [9] has as its system MV4:11 cells. The assay is described as follows: Cell cycle analysis. Format: cell-based, human. The note with it: 2 μM, up to 6 days. The gist of the method:
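1 million cells were fixed dropwise in ice-cold 70% ethanol (≥2 h, […]) and stained with PI (10 μg/mL) plus RNase for 20 min at RT in the dark. Flow: ≥10,000 events, doublets excluded. Three biological replicates, SEM.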

For a further assay, the system named is GDM-1 cells. The assay is described as follows: Proliferation assay. Format: cell-based. The settings on record: Homo sapiens, GDM-1, 72 h. A digest of the protocol: as §1
The subject of assay [10] is protein synthesis in MV4:11 cells. The assay is described as follows: Relative protein synthesis rates. The note with it: MV4:11, 2 μM. Format: cell-based, human. The gist of the method: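 Cycloheximide 30 min before OPP served as positive control; an OPP-free sample set background. Alexa647 signal was read by flow (≥10,000 events, doublets excluded). Biological triplicate, SEM.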

`Cc1nc(F)ccc1-c1cc(Cn2ccn(C)c2=N)cc(C(=O)NCc2ccc(Cl)c(Cl)c2)c1` [Compound C6, N-(3,4-Dichlorobenzyl)-3-(6-fluoro-2-methylpyridin-3-yl)-5-((2-imino-3-methyl-2,3-dihydro-1H-imidazol-1-yl)methyl)benzamide]: in [1], the “NPM1 distribution, nucleolar stress” value was “redistribution of nucleophosmin (NPM1) from the nucleolus to the nucleoplasm”. For the same molecule, the concentration for 50% growth inhibition (GI50) in the assay with HL60 cells was 14.8 ± 1.1 µM; in the assay on MA93 Ras cells it was 20.8 ± 2.62 µM; in the assay on NOMO-1 cells it was greater than 50 µM; in the assay on HEL cells, greater than 50 µM; with RN2 cells, 11.2 ± 1.48 µM; with Molm13 cells, 6.43 ± 0.683 µM. The GI50 with MONO-Mac-6 cells was 31.7 ± 2.32 µM; in assay [8] it was 15 µM; in the assay with GDM-1 cells it was greater than 50 µM. In addition, the “p53 and p21 protein induction” value in [2] is listed as “moderately induces p53”. Further, the “inhibition of proliferation, live cells over time” value with MV4:11 cells [3] (2 μM (GI50 concentration), 1-6 days) is listed as “inhibition of proliferation can be detected within a few days of treatment”. The “cellular viability over time” value in the assay on MV4:11 cells [3] (2 μM, between 2 and 6 days of treatment) is “progressive decrease in cellular viability”. In addition, the “number of WDR5-bound genes induced” value in assay [4] is 1. Further, the “number of WDR5-bound genes repressed” value in [4] amounted to 59. For the same molecule, the “WDR5 binding events on chromatin” value on WDR5 [5] is “robust decrease in all detectable WDR5 binding events”. Also, the “annexin V staining, apoptotic cells” value in the assay on MV4:11 cells [6] is recorded as “appearance of apoptotic cells”. For the same molecule, the “specificity of HMT inhibition among all MLL/SET complexes” value at MLL1 complex is recorded as “specific for MLL1, with little activity against other MLL/SET family members”. Besides, on MLL1 complex, the “window of selectivity for MLL1 over other MLL/SET complexes” value was no less than 250 fold. The same molecule registered a concentration for half-maximal inhibition (IC50) against MLL1 complex (MLL1 HMT IC50, H3 peptide as substrate) of roughly 0.02 µM. Further, the WDR5 protein levels result at WDR5 [7] is “no measurable effect on WDR5 levels”. In addition, the “cell-cycle distribution, sub-G1 DNA content” value with MV4:11 cells [9] is on record as “time-dependent increase in cells with a sub-G1 DNA content”. Further, the OPP incorporation result in assay [10] (1 day) was “measurable reduction in OPP incorporation”; in assay [10] (6 days) it was “roughly half of the cells in the C6-treated population incorporated OPP at levels similar to those of cells treated with CHX”.
